For data set [1], the target named is RIPK2 (h) (Homo sapiens, UniProt O43353). The data set can be described thus: RIPK2 kinase assay. In kind it is biochemical.
Data set [2] in a line: Pharmacokinetic study in mice, i.v. and p.o. In kind it is in vivo. The conditions noted are these: BALB/c, mouse, plasma, 10 mg/kg.
Data set [3] concerns the target T1, RIPK1 (Homo sapiens, UniProt Q13546).
T1 sequence (Q13546 1-671): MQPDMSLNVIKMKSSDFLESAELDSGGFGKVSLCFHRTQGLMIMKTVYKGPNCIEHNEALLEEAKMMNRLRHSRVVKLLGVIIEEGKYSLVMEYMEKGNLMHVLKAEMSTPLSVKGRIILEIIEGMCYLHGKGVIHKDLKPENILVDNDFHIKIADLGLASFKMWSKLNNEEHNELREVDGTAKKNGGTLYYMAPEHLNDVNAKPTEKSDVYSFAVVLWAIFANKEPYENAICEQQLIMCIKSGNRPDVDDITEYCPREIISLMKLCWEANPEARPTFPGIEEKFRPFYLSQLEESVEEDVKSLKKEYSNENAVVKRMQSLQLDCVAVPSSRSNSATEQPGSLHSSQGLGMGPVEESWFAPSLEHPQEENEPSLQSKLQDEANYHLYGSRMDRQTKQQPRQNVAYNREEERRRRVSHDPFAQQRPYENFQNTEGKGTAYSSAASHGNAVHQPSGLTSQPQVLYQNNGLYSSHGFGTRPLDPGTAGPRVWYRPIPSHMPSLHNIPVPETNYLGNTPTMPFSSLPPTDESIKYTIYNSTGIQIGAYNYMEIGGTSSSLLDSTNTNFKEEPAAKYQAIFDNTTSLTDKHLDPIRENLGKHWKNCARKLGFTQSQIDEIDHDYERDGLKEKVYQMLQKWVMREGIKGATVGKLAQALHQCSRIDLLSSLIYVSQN
The data set can be described thus: RIPK1 kinase assay. It counts as biochemical.

A short description of data set [4]: Plasma exposure test, oral 10 mg/kg. In kind it is in vivo. The conditions noted are these: 10 mg/kg p.o., BALB/c mice. The method in brief: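 Test compound in saline with 2.5% DMSO, given orally at 10 mg/kg to BALB/c mice (20–22 g), n = 3. Blood drawn at 0.5, 2 and 6 h after dosing, centrifuged to obtain plasma. Proteins precipitated with acetonitrile containing SAHA internal standard, centrifuged again; supernatant concentrations quantified by LC–MS/MS.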

Data set [5] deals with APAP-induced ALI (650 mg/kg APAP). As to the kind of experiment: Survival period in APAP-induced acute liver injury. Conditions: APAP 650 mg/kg, 96 h observation. It counts as in vivo, C57BL/6 mice. The method in brief: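 Male C57BL/6 mice (24–25 g), fasted 16 h with free water, randomised 10 per group. APAP 650 mg/kg i.p., immediately followed by oral test compound (5, 10 or 20 mg/kg; reference groups NAC 30 mg/kg or a RIPK2 inhibitor 10 mg/kg). A second dose was given 12 h after induction. Saline controls included. Survival followed over 96 h.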

A short description of data set [6]: Metabolic stability assay in human liver microsome. It counts as in vitro ADME.

Usually IC50 stands for the concentration needed to halve the response being measured. A lower IC50 goes with inhibition by little substance. The AUC(0-t) is the area under the concentration-time curve up to a stated or last time point. Low readings indicate less exposure, high ones more exposure. The term Cmax denotes the highest concentration seen after dosing. Usually half-life stands for how long it takes for the measured level to halve. A higher half-life goes with slow decline. A word on the bioavailability: it is dose-corrected exposure relative to a reference, in per cent.

Sequence of RIPK2 (h) (O43353 whole entry): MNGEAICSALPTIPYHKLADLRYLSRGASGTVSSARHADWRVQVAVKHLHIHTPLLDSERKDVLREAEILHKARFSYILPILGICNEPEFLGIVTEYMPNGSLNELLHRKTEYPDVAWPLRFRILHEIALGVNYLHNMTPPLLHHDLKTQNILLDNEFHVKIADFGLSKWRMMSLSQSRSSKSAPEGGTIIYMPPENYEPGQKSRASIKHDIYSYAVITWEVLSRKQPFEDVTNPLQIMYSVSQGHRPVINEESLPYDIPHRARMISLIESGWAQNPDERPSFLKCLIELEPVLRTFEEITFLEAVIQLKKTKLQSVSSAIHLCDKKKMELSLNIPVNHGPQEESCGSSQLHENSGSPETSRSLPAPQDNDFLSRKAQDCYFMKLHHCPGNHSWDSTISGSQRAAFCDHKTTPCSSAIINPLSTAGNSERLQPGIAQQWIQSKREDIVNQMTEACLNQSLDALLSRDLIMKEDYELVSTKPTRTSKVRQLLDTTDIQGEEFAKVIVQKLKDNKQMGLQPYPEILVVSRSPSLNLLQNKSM

Consider `CC(C)(C)S(=O)(=O)c1cc2c(Nc3ccc4scnc4c3)ncnc2cc1OCCOP(=O)(O)O` [GSK2983559, 2-((4-(benzo[d]thiazol-5-ylamino)-6-(tert-butylsulfonyl)quinazolin-7-yl)oxy)ethyl dihydrogen phosphate], for which the IC50 in data set [1] turned out to be 7 nM. In data set [2] (iv), the AUC(0-t) was 3780 ± 255 ng·h/mL, the highest level (Cmax) was 5680 ± 521 ng/mL, the Vd worked out at 9.46 ± 4.13 L/kg and the clearance was 44.3 mL/min/kg. Also, the half-life in data set [2] (iv) was 2.42 ± 0.86 h. In data set [2] (po), this molecule gave an AUC(0-t) of 3120 ± 1060 ng·h/mL, a Cmax of 2620 ± 413 ng/mL, a bioavailability of 82.7% and a half-life of 2.74 ± 0.25 h. Further, in data set [3], the half-inhibitory concentration (IC50) is more than 30000 nM. Besides, in data set [4] (0.5 h), the “Plasma concentration 0.5 h” value is 1154 ± 125 ng/mL. Also, in data set [4] (2 h), the “Plasma concentration 2 h” value is 145 ± 42 ng/mL. Also, in data set [4] (6 h), the “Plasma concentration 6 h” value is listed as 21 ± 11 ng/mL. The survival of mice result in data set [5] is recorded as “significantly prolong the survival”.
In the case of `CC(=O)N[C@@H](CS)C(=O)O` [NAC, N-acetylcysteine], the survival of mice entry in data set [5] is on record as “only deferred the time of mortality”.
Molecule `Fc1cc2scnc2cc1Nc1ncnc2sc(C3=CCNCC3)cc12` [RP1, N-(6-fluorobenzo[d]thiazol-5-yl)-6-(1,2,3,6-tetrahydropyridin-4-yl)thieno[2,3-d]pyrimidin-4-amine] yielded a CL in data set [6] (human liver microsomes, 1 μmol/L) of less than 12 mL/min/g·protein. In addition, the half-life at 1 μmol/L in data set [6] (human, pooled liver microsomes) is more than 2 h. This molecule also yielded an IC50 in data set [1] of 9 nM. In data set [3] (active RIPK1 activity relative to control, 1 μmol/L), the “RIPK1 Percentage%@1 μmol/L” value came to 99 ± 2%.

(Values after paper PMC12278411 (Acta Pharmaceutica Sinica. B, 2025).)
